Rows were chosen to be rich in hits. Some 7.6% of all compounds tested hit in one or more screens of this group.
M1 antag: antagonists of rat M1 muscarinic receptor; P08482; CHO-M1 cells, Fluo-4 calcium, ACh EC80 antagonist mode; hits give low values; B-score at 10 µM; 64,000 tested, 3.4% active; AID 628;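 active = calcium fluorescence response, raw or row-and-column corrected B-score, differing from the plate sample mean either way at a set confidence level, mostly lower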
Jurkat tox 60K: cytotoxicity toward Jurkat cells; inhibition, % at 4 µM; AID 463; 56,000 tested, 1.2% active; Jurkat E6.1 viability, ATP luminescence, 48 h;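 active = inhibition above the mean inhibition of all tested compounds plus 3 SD, cut at about 28% in these data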
DAT uptake mod: modulates human dopamine transporter uptake under cocaine. LLC-PK1 hDAT cells, [14C]-dopamine uptake with cocaine IC80; actives deviate in either direction. B-score at 10 µM. 110,000 tested, 1.3% active. AID 449768;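 active = Z score or B-score, a plate-position-corrected score, falls beyond the plate's 99.7% confidence bounds, in either direction; inactive = both scores lie inside the 99.7% bounds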
Target sequence (Q01959 whole entry, looked up): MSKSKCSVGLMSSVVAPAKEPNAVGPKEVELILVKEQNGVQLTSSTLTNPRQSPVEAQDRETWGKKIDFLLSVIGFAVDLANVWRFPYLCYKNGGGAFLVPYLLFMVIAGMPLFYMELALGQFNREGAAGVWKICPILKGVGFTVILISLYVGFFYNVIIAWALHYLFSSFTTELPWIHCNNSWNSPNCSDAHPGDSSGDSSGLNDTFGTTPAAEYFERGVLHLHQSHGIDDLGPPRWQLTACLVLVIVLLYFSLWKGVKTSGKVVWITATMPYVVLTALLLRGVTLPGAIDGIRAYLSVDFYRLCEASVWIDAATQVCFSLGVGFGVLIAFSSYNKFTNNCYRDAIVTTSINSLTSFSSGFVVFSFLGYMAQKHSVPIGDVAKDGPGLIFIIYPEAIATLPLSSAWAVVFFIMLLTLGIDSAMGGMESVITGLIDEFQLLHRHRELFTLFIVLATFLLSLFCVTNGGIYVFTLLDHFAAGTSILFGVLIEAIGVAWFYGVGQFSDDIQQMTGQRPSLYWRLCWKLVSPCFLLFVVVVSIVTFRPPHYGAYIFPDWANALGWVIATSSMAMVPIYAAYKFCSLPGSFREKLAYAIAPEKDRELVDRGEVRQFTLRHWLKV
M1 ag: agonists of M1 muscarinic receptor; AID 626; 64,000 tested, 3% active; CHO-M1 cells, Fluo-4 calcium fluorescence, agonist mode; hits give high values; B-score at 10 µM;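 active = fluorescence rise, raw or as B-score row- and column-corrected plate score, outside the 99.7% band of its plate's samples, either direction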
D1 mod: allosteric modulators of human D1 dopamine receptor; HEK293 D1, CRE-luciferase, dopamine EC30 potentiation; actives deviate in either direction; B-score at 10 µM; 58,000 tested, 5.9% active; AID 641;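 active = luminescence count or its row- and column-corrected plate score outside the 99.7% band of the plate's sample wells, on either side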
HEK293 NFkB inh: inhibitors of the PMA/ionomycin-induced NF-kB reporter in HEK293 cells; HEK-293 NF-kB luciferase reporter, luminescence; inhibition, % at 3 µM; 62,000 tested, 0.21% active;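 active = inhibition above the mean of all tested compounds plus 3 SD, cut at about 40% in these data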
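Signal: luciferase luminescence; Material: HEK-293 cells with stable firefly luciferase reporter driven by four HIV NF-kB elements; Probe or stimulus: PMA with ionomycin; Replication: tested once; Times: 1 h compound pretreatment, then 16 h stimulation at 37 °C, 5% CO2; Benchmarks: DMSO and 10 µM reference inhibitor; Evaluation: per-plate % inhibition versus controls.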
Hits are given with their value.

What do the screens show for `CCCC(=O)Nc1nnc(COC)s1`?
M1 antag: inactive; Jurkat tox 60K: inactive; DAT uptake mod: inactive; M1 ag: inactive; HEK293 NFkB inh: inactive

How did CCn1cc(SCC(=O)N2CCc3ccccc32)c2ccccc21 do in these assays?
DAT uptake mod: inactive

Results for CN(C)c1ccccc1C(=O)c1ccccc1N(C)C ?
M1 antag: inactive; Jurkat tox 60K: 88; DAT uptake mod: inactive; M1 ag: inactive; D1 mod: inactive; HEK293 NFkB inh: inactive

How did CC1=C(CO)C(=O)OC([C@@H](C)C2CC[C@H]3C4C[C@H]5O[C@]56[C@@H](O)C=CC(=O)[C@]6(C)C4CC[C@]23C)C1 (stereo partly drawn) do in these assays?
DAT uptake mod: inactive

Results for O=C(CC(Nc1ccccc1)C(=O)O)c1ccccc1 (stereo not drawn) ?
M1 antag: inactive; DAT uptake mod: 2.94; M1 ag: inactive; HEK293 NFkB inh: inactive

What do the screens show for `O=C(Cn1cnc2scc(-c3ccccc3)c2c1=O)N1CCOCC1`?
M1 antag: inactive; Jurkat tox 60K: inactive; DAT uptake mod: inactive; M1 ag: inactive; D1 mod: inactive; HEK293 NFkB inh: inactive

Results for COc1cc(C2C3C(=O)N(c4ccc(F)cc4)C(=O)C3ON2c2ccccc2)ccc1O (stereo not drawn) ?
M1 antag: inactive; DAT uptake mod: -6.94; M1 ag: inactive; D1 mod: inactive

What do the screens show for `O=C(N/N=C/c1cccnc1)C1CCCN(S(=O)(=O)c2ccccc2)C1` (stereo not drawn)?
DAT uptake mod: inactive

What do the screens show for `CCOC(=O)C(NCc1ccco1)(NC(=O)c1ccccc1)C(F)(F)F` (stereo not drawn)?
DAT uptake mod: inactive

Results for O=C(NCc1ccc2c(c1)OCO2)c1cc2ncc(Br)cn2n1 ?
M1 antag: inactive; Jurkat tox 60K: inactive; DAT uptake mod: -2.1; M1 ag: inactive; D1 mod: inactive; HEK293 NFkB inh: inactive

Results for CCn1c(=S)sc2nc(C)sc21 ?
M1 antag: inactive; Jurkat tox 60K: inactive; DAT uptake mod: inactive; M1 ag: inactive; D1 mod: 13; HEK293 NFkB inh: inactive

What do the screens show for `CSc1cccc(NC(=O)CN(c2cc(C)ccc2C)S(C)(=O)=O)c1`?
M1 antag: 1.2; Jurkat tox 60K: inactive; DAT uptake mod: inactive; M1 ag: inactive; D1 mod: inactive; HEK293 NFkB inh: inactive

Results for O=C1NC2(CCCCCC2)N=C1c1ccc(F)cc1 ?
DAT uptake mod: inactive

How did CCN(CC)S(=O)(=O)c1ccc(-c2nnc(SC)o2)cc1 do in these assays?
DAT uptake mod: inactive

How did N#CC1=C(N)Oc2n[nH]c(-c3ccccc3)c2C1c1ccncc1 (stereo not drawn) do in these assays?
M1 antag: inactive; Jurkat tox 60K: inactive; DAT uptake mod: inactive; M1 ag: inactive; D1 mod: inactive; HEK293 NFkB inh: inactive

What do the screens show for `COC(/C=C/Nc1ccc(Br)cc1)=C(C#N)C#N`?
DAT uptake mod: inactive

Results for CC(=O)Nc1cc2c(cc1C(C)=O)OCCO2 ?
M1 antag: inactive; Jurkat tox 60K: inactive; DAT uptake mod: inactive; M1 ag: inactive; D1 mod: inactive; HEK293 NFkB inh: inactive

What do the screens show for `O=C(c1cc(-c2ccc(Cl)c(Cl)c2)on1)N1CCCCC1`?
M1 antag: inactive; Jurkat tox 60K: inactive; M1 ag: inactive; D1 mod: inactive; HEK293 NFkB inh: inactive

How did COc1cc(OC)c(C2CC(=O)N3CN(C)CSC3=C2C#N)cc1OC (stereo not drawn) do in these assays?
M1 antag: 0.663; Jurkat tox 60K: inactive; DAT uptake mod: inactive; M1 ag: inactive; D1 mod: inactive; HEK293 NFkB inh: inactive

How did COc1cc(S(=O)(=O)NCc2cccnc2)ccc1F do in these assays?
DAT uptake mod: inactive

Screening data: PubChem, several laboratories
